Published values from different studies.
Protocols differ between the studies behind these lines.
Target: BDNF/NT-3 growth factors receptor (NTRK2, Homo sapiens, UniProt Q16620)

SMILES	assay	setting	quantity	value
C#Cc1n[nH]c2c(-c3cn(C(C)c4ccccn4)c(=O)[nH]c3=O)cc(F)cc12 (centres unmarked)	enzyme activity, inhibitor	1 µM	inhibition	2.8%
O=c1[nH]c2ccccc2n1C1CCN(Cc2ccc(-c3[nH]c4cc5ncnc5cc4nc3-c3ccccc3)cc2)CC1	cell-free assay	0.5 µM	remaining signal	99.4%
Nc1ncc(-c2nc(N3CCOCC3)nc(N3CCOCC3)n2)c(C(F)F)n1	cell-free assay, competition with immobilised ligand	10 µM	remaining binding	74%
N#CC1(c2ccccn2)CCN(Cc2cc(C(=O)O)c(=O)n3ccccc23)CC1	cell-free assay, competition with immobilised ligand	1 µM	remaining binding	84%
COc1ncccc1-c1cnn2ccc(N3CCN(C(=O)OC(C)C)CC3)nc12	binding, competition with immobilised ligand	1 µM	remaining binding	40%
C#Cc1n[nH]c2c(-c3cn([C@@H](C)c4ccccc4)c(=O)[nH]c3=O)cc(F)cc12	enzyme activity, inhibitor	0.1 µM	inhibition	6.2%
COc1cc(Nc2ncc(F)c(Nc3ccc4c(n3)NC(=O)C(C)(C)O4)n2)cc(OC)c1OC	binding, competition with immobilised ligand	10 µM	inhibition	95%
Cn1cc(-c2cc(F)cc(N3CCn4c(cc5c4CCCC5)C3=O)c2CO)cc(Nc2ccc(N3CCN(C4COC4)CC3)cn2)c1=O	enzyme activity, inhibitor	0.1 µM	inhibition	11%
CC(C)(C)c1cc(C=C(C#N)C#N)cc(Br)c1O	enzyme activity, inhibitor	0.5 µM	remaining activity	90.9%
Cn1cncc1[C@](O)(COc1ccc(C#N)cc1-c1ccc(OC(F)(F)F)cc1)c1ccc(C#N)cc1	cell-free assay, competition with immobilised ligand	1 µM	remaining binding	92%
Cc1nn(C)cc1-c1nc2c(N3CCN(Cc4ccc(Cl)cc4)CC3)c(Cl)cnc2[nH]1	binding, competition with immobilised ligand	1 µM	remaining binding	44%
